Source: ChEMBL document CHEMBL1255347, “Multiclonal outbreak of Klebsiella pneumoniae producing extended-spectrum beta-lactamase CTX-M-2 and novel variant CTX-M-59 in a neonatal intensive care unit in Brazil” (2008)
In brackets after ≈: the same amount, converted by molar mass.

Assays:
Format in all cases: functional
[1] = tested on: Klebsiella pneumoniae; assay: Antimicrobial activity against CTX-M-2 producing Klebsiella pneumoniae with PFGE pulsotype A by Etest
In short: (§1)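 Clinical K. pneumoniae isolates from a neonatal ICU outbreak near São Paulo were typed by XbaI PFGE using Tenover criteria. Cultures were grown in LB broth at 37°C. Etest MICs followed the manufacturer's instructions, with cefotaxime and ceftazidime each tested with and without clavulanic acid.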

[2] = tested on: Klebsiella pneumoniae; assay: Antimicrobial activity against CTX-M-2 producing Klebsiella pneumoniae with PFGE pulsotype B by Etest; in short: as §1
[3] = tested on: Klebsiella pneumoniae; assay: Antimicrobial activity against CTX-M-59 producing Klebsiella pneumoniae with PFGE pulsotype C by Etest
[4] = tested on: Klebsiella pneumoniae; assay: Antimicrobial activity against SHV-5 producing Klebsiella pneumoniae with PFGE pulsotype D by Etest; in short: as §1
[5] = tested on: Klebsiella pneumoniae; assay: Antimicrobial activity against CTX-M-59 producing Klebsiella pneumoniae with PFGE pulsotype E by Etest
[6] = tested on: Klebsiella pneumoniae; assay: Antimicrobial activity against CTX-M-59 producing Klebsiella pneumoniae with PFGE pulsotype G by Etest; in short: as §1
[7] = tested on: Klebsiella pneumoniae; assay: Antimicrobial activity against CTX-M-2 producing Klebsiella pneumoniae with PFGE pulsotype H by Etest; in short: as §1
[8] = tested on: Klebsiella pneumoniae; assay: Antimicrobial activity against CTX-M-2 producing Klebsiella pneumoniae with PFGE pulsotype I by Etest
[9] = tested on: Klebsiella pneumoniae; assay: Antimicrobial activity against CTX-M-2 producing Klebsiella pneumoniae with PFGE pulsotype J by Etest
[10] = tested on: Klebsiella pneumoniae; assay: Antimicrobial activity against CTX-M-2 producing Klebsiella pneumoniae with PFGE pulsotype F by Etest
[11] = tested on: Klebsiella pneumoniae; assay: Antimicrobial activity against CTX-M-2 and TEM-1 producing Klebsiella pneumoniae transconjugants/transformants with PFGE pulsotype A by Etest
In short: (§2)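 The recipient was E. coli XL1-Blue Rifr NAr. Plasmids moved by broth mating, with transconjugants selected on LB agar containing ampicillin, rifampin and nalidixic acid, each at 50 μg/ml. Where mating failed, alkaline-lysis plasmid extracts were electroporated and selected on ampicillin 50 μg/ml. β-lactam MICs were read by Etest, with and without clavulanic acid.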

[12] = tested on: Klebsiella pneumoniae; assay: Antimicrobial activity against CTX-M-2 and TEM-1 producing Klebsiella pneumoniae transconjugants/transformants with PFGE pulsotype B by Etest; in short: as §2
[13] = tested on: Klebsiella pneumoniae; assay: Antimicrobial activity against CTX-M-59 and TEM-1 producing Klebsiella pneumoniae transconjugants/transformants with PFGE pulsotype C by Etest; in short: as §2
[14] = tested on: Klebsiella pneumoniae; assay: Antimicrobial activity against SHV-5 producing Klebsiella pneumoniae transconjugants/transformants with PFGE pulsotype D by Etest; in short: as §2
[15] = tested on: Klebsiella pneumoniae; assay: Antimicrobial activity against CTX-M-59 and TEM-1 producing Klebsiella pneumoniae transconjugants/transformants with PFGE pulsotype E by Etest; in short: as §2
[16] = tested on: Klebsiella pneumoniae; assay: Antimicrobial activity against CTX-M-2 and TEM-1 producing Klebsiella pneumoniae transconjugants/transformants with PFGE pulsotype F by Etest; in short: as §2
[17] = tested on: Klebsiella pneumoniae; assay: Antimicrobial activity against CTX-M-59 and TEM-1 producing Klebsiella pneumoniae transconjugants/transformants with PFGE pulsotype G by Etest; in short: as §2
[18] = tested on: Klebsiella pneumoniae; assay: Antimicrobial activity against CTX-M-2 and TEM-1 producing Klebsiella pneumoniae transconjugants/transformants with PFGE pulsotype H by Etest; in short: as §2
[19] = tested on: Klebsiella pneumoniae; assay: Antimicrobial activity against CTX-M-2 and TEM-1 producing Klebsiella pneumoniae transconjugants/transformants with PFGE pulsotype I by Etest; in short: as §2
[20] = tested on: Klebsiella pneumoniae; assay: Antimicrobial activity against CTX-M-2 and TEM-1 producing Klebsiella pneumoniae transconjugants/transformants with PFGE pulsotype J by Etest; in short: as §2

Compound	MIC [1] [µg/mL]	MIC [2] [µg/mL]	MIC [3] [µg/mL]	MIC [4] [µg/mL]	MIC [5] [µg/mL]	MIC [6] [µg/mL]	MIC [7] [µg/mL]	MIC [8] [µg/mL]	MIC [9] [µg/mL]	MIC [10] [µg/mL]	MIC [11] [µg/mL]	MIC [12] [µg/mL]	MIC [13] [µg/mL]	MIC [14] [µg/mL]	MIC [15] [µg/mL]	MIC [16] [µg/mL]	MIC [17] [µg/mL]	MIC [18] [µg/mL]	MIC [19] [µg/mL]	MIC [20] [µg/mL]
O=C(O)c1cn(C2CC2)c2cc(N3CCNCC3)c(F)cc2c1=O [CIPROFLOXACIN]	0.023 (≈ 0.0694 µM)	0.032 (≈ 0.0966 µM)	0.032 (≈ 0.0966 µM)	0.023 (≈ 0.0694 µM)	0.032 (≈ 0.0966 µM)	0.125 (≈ 0.377 µM)	0.023 (≈ 0.0694 µM)	0.032 (≈ 0.0966 µM)	0.023 (≈ 0.0694 µM)	–	–	–	–	–	–	–	–	–	–	–
GENTAMICIN	> 256	> 256	> 256	24	> 256	> 256	> 256	256	–	> 256	> 256	> 256	> 256	24	> 256	> 256	> 256	> 256	> 256	128
